The values that follow come from article PMC5598404 (Toxicology Reports, 2015).

Series [1] concerns human breast cancer MCF7 cells. The series is described as follows: CytoTox 96 Non-Radioactive Cytotoxicity Assay, breast cancer MCF7 cells. Type of series: cell-based. Conditions: MCF7, 12.5-200 μg/mL, 24 h and 48 h. The essentials:
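MCF7 cells from ATCC, grown in ATCC-formulated medium at 37 °C and 5% CO2. Seeded at 10,000 cells/well and grown to 70–80% confluence. Test compounds (DMSO stocks) were added at 200, 100, 50, 25 and 12.5 μg/mL (≈ μM, MW ~1000) for 24 h and 48 h. Negative control was 2% final DMSO. Read by CytoTox 96 kit; three independent experiments, each in triplicate.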

Series [2] has as its system human breast cancer Sk-Br-3 cells. Description: CytoTox 96 Non-Radioactive Cytotoxicity Assay, breast cancer Sk-Br-3 cells. Format: cell-based. In outline:
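Sk-Br-3 cells (ATCC) were kept in ATCC-formulated medium under 5% CO2 at 37 °C, plated at 10,000 cells/well and grown to 70–80% confluence. They were then exposed for 24 h or 48 h to test compounds from DMSO stocks at 400, 200, 100, 50 and 25 μg/mL. Cells given 2% DMSO (final) were the negative control. Cytotoxicity was read by CytoTox 96 kit in three independent experiments, each run in triplicate.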

The conditions of series [3]: contain methionine sulfoxide in their ring; cited from earlier work.

For “NαC-[Met-Leu-Val-Phe-Pro-Leu-Phe-Ile] (head to tail) [[MetO]-LOB1, [1-8-NαC],[1-Rs,Ss-MetO]-linusorb-B1]”, the “Effect on MCF7 cells (in words)” value in series [1] was “small cytoprotective effects”. Besides, in series [2] (Sk-Br-3, 24 h exposure, 400 μg/mL, three independent experiments in triplicate), the “Cytotoxicity towards Sk-Br-3 cells, 24 h, 400 μg/mL” value came to 28%. Also, the “Concentration dependence of cytotoxicity towards Sk-Br-3 cells” value in series [2] (Sk-Br-3, 24 h exposure, 25-400 μg/mL) is recorded as “only showed cytotoxicity at 400 μg/mL”. Also, the “Cytotoxicity towards Sk-Br-3 cells, 48 h, 400 μg/mL” value in series [2] (Sk-Br-3, 48 h exposure, 400 μg/mL, three independent experiments in triplicate) is “maintained their respective cytotoxicity”. In series [3], the “Relative hydrophobicity of methionine sulfoxide LOBs” value was “less hydrophobic than their methionine containing counterparts”.
